According to publication PMC10328739 (Small (Weinheim an der Bergstrasse, Germany), 2021):

Key:
[1] = Screening of micelle elongation; format: physicochemical; settings: T2 micelles
Procedure, shortened: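 Drug loaded into T2 micelles at polymer/drug w/w 10/0, 10/1, 10/2, 10/4 and 10/8. Particle size and size distribution followed over time by DLS. Polymer concentration (1.25–80 mg mL⁻¹), temperature (4, 25, 37 °C) and NaCl (up to ≈4%) also varied. Each formulation scored as spherical, sphere+worm mix, worm, or precipitate.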

[2] = Maximal drug solubilization in POx micelles; format: physicochemical
[3] = system: BRCA1-mutant human breast carcinoma xenograft MDA-MB-436; experiment: Tumor inhibition, MDA-MB-436 xenograft; format: in vivo, athymic nude mice; settings: 20 mg kg^−1 IV, twice a week, six injections

| mass fraction of drug that inhibited elongation [1] [%] | maximal solubilization ([2]; in T2 micelles) [mg/mL] | maximal solubilization ([2]; in T3 micelles) [mg/mL] | Compound | antitumor activity (tumor growth inhibition) [3] |
| --- | --- | --- | --- | --- |
| ≤ 10 | 4 | 8 | CC1(C)CCC(c2ccc(Cl)cc2)=C(CN2CCN(c3ccc(C(=O)NS(=O)(=O)c4ccc(N[C@H](CCN5CCOCC5)CSc5ccccc5)c(S(=O)(=O)C(F)(F)F)c4)cc3)CC2)C1 [ABT-263] |  |
| ≤ 10 |  |  | CC(=O)O[C@H]1C(=O)[C@@]2(C)[C@H]([C@H](OC(=O)c3ccccc3)[C@]3(O)C[C@H](OC(=O)[C@H](O)[C@@H](NC(=O)c4ccccc4)c4ccccc4)C(C)=C1C3(C)C)[C@]1(OC(C)=O)CO[C@@H]1C[C@@H]2O [Paclitaxel] |  |
| ≤ 10 | 4 | 8 | CS(=O)(=O)c1ccc(C(=O)Nc2ccc(Cl)c(-c3ccccn3)c2)c(Cl)c1 [Vismodegib] |  |
|  |  |  | O=C(c1cc(Cc2n[nH]c(=O)c3ccccc23)ccc1F)N1CCN(C(=O)C2CC2)CC1 [Olaparib] | neither the blank spherical micelles nor the free olaparib (20 mg kg^−1) displayed inhibition of the tumor growth |
